Assay results taken from ChEMBL document CHEMBL3632619, “Angucyclines and Angucyclinones from Streptomyces sp. CB01913 Featuring C-Ring Cleavage and Expansion” (J Nat Prod, 2015).
Converted amounts (≈) assume the structure as drawn. The source made the active and inactive calls. The rule behind the calls is not given here.

Key:
[1] = system: NCI-H226; test: Cytotoxicity against human NCI-H226 cells after 72 hrs by MTS assay; assay type: functional, cell-based; details: NCI-H226, 72 h
[2] = system: Bacillus subtilis; test: Antibacterial activity against Bacillus subtilis ATCC 23857 after 18 hrs by broth microdilution method; details: ATCC 23857, 18 h
[3] = system: Escherichia coli; test: Antibacterial activity against Escherichia coli JM 109 after 12 hrs by agar diffusion method; assay type: functional, organism-based
Outline: (§1)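 Filter-paper disc on tryptic soy agar receiving 25 µL of compound at 2 mM in H2O; plates incubated 37 °C for 12 h, then inhibition zone scored; tetracycline as positive control.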

[4] = system: Mycolicibacterium smegmatis; test: Antibacterial activity against Mycobacterium smegmatis ATCC 607 after 18 hrs by broth microdilution method; details: ATCC 607, 18 h
[5] = system: M14; test: Cytotoxicity against human M14 cells after 72 hrs by MTS assay; assay type: functional, cell-based; details: M14, 72 h
[6] = system: MDA-MB-468; test: Cytotoxicity against human MDA-MB-468 cells after 72 hrs by MTS assay; assay type: functional, cell-based; details: MDA-MB-468, 72 h
[7] = system: Escherichia coli; test: Antibacterial activity against Escherichia coli ATCC 25922 after 12 hrs by agar diffusion method; assay type: functional, organism-based; outline: as §1
[8] = system: SF-295; test: Cytotoxicity against human SF295 cells after 72 hrs by MTS assay; assay type: functional, cell-based; details: SF-295, 72 h
[9] = system: SF-539; test: Cytotoxicity against human SF539 cells after 72 hrs by MTS assay; assay type: functional, cell-based; details: SF-539, 72 h
[10] = system: Staphylococcus aureus; test: Antibacterial activity against Staphylococcus aureus ATCC 25923 after 18 hrs by broth microdilution method; details: ATCC 25923, 18 h

| SMILES | IC50 [1] | MIC [2] | Activity [3] | MIC [4] | IC50 [5] | IC50 [6] | Activity [7] | IC50 [8] | IC50 [9] | MIC [10] |
| --- | --- | --- | --- | --- | --- | --- | --- | --- | --- | --- |
| COc1cccc2c1C(=O)c1ccc3c(c1C2O)C(=O)C[C@](C)(O)C3 (stereo partly drawn) | 7.2 µM | > 100 µg/mL | inactive | > 100 µg/mL | 31 µM | 52 µM | inactive | 3.1 µM | 12 µM | > 100 µg/mL |
| COc1cccc2c1C(=O)c1ccc3c(c1C2=O)C(=O)C[C@](C)(O)C3 | 4.6 µM | 25 µg/mL (≈ 74.3 µM) | inactive | > 100 µg/mL | 9.7 µM | 27 µM | inactive | 17 µM | 10 µM | > 100 µg/mL |
| COc1cccc(C(=O)c2c(O)ccc3c2C(=O)C[C@](C)(O)C3)c1CO | > 100 µM | 85 µg/mL (≈ 239 µM) | inactive | 93 µg/mL (≈ 261 µM) | > 100 µM | > 100 µM | inactive | > 100 µM | > 100 µM | > 100 µg/mL |
| C[C@]1(O)CC(=O)c2c(ccc3c2C(=O)c2cccc(O)c2C3=O)C1 [TETRANGOMYCIN] | 7.2 µM | 8.1 µg/mL (≈ 25.1 µM) | inactive | 9.7 µg/mL (≈ 30.1 µM) | 2.4 µM | 16 µM | inactive | 12 µM | 3.2 µM | 11 µg/mL (≈ 34.1 µM) |
| CO[C@@]12[C@H](COC(N)=O)C3=C(C(=O)C(C)=C(N)C3=O)N1C[C@@H]1N[C@@H]12 [MITOMYCIN] | 0.58 µM | – | – | – | 0.47 µM | 0.5 µM | – | 0.54 µM | 0.038 µM | – |
| CN(C)[C@@H]1C(O)=C(C(N)=O)C(=O)[C@@]2(O)C(O)=C3C(=O)c4c(O)cccc4[C@@](C)(O)[C@H]3C[C@@H]12 [TETRACYCLINE] | – | 13 µg/mL (≈ 29.3 µM) | – | 11 µg/mL (≈ 24.8 µM) | – | – | – | – | – | 6.7 µg/mL (≈ 15.1 µM) |
